Screening results from PubChem BioAssay.
Shown are actives, neighbours in structure and some others; about 3% of the full set was active somewhere.
PLCg1 inh: PLC-gamma1 (human) inhibition, primary screen. actives 0.84% (n = 370,000). inhibition, % at 12.2 µM. purified PLC-gamma1, fluorogenic substrate, fluorescence; in the data active = inhibition above about 9.5%
KLK7 zymogen act: proKLK7 (human) activation, primary screen; P49862; purified proKLK7, EDANS-DABCYL substrate fluorescence; 100% is mature enzyme control, 0% vehicle; activation, % at 7 µM; actives 0.9% (n = 370,000);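 active = activation above the mean of all tested compounds plus 3 SD, computed per campaign excluding outliers beyond control limits, cut at about 13% in these data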
PLCb3 inh: blocks human PLC-beta3 enzyme activity | Q01970 | Purified PLC-beta3, fluorogenic substrate, fluorescence | inhibition, % at 12.2 µM | actives 0.18% (n = 370,000); in the data active = inhibition above about 11%
Tn7 DDE FP: DD(E)-Tn7 binding inhibition, primary FP screen; FP displacement of FITC-Tn7 peptide from fibrin DD(E); 0% = median of compound wells per plate; P02675; actives 0.13% (n = 370,000); inhibition, % at 8.3 µM;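 active = inhibition above the mean of compounds falling within the control limits plus 3 SD of them, cut at about 14% in these data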
Target sequence (P02675 whole entry, looked up): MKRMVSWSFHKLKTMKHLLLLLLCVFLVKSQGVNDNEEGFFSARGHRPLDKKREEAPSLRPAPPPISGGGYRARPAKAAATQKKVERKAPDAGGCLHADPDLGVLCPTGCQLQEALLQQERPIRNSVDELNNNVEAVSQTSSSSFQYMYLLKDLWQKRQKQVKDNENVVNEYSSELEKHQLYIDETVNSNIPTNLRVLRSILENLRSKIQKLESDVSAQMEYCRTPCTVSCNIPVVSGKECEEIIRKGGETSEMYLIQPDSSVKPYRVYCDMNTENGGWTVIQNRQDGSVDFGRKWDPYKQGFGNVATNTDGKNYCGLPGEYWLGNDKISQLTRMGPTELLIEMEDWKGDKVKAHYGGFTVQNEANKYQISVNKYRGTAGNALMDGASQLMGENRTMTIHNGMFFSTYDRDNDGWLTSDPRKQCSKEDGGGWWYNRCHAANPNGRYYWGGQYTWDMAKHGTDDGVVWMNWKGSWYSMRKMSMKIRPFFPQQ
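assay system = human clot-derived fibrin DD(E) complex | quantity = Fibrin-DD(E) at 2 µM final | timing = 10 min preincubation, 3 h with tracer, room temperature | signal = fluorescence polarization | measure = percent inhibition | benchmarks = high control wells with 10 µM unlabelled Aha-Tn7 peptide (full inhibition) | replicates = singlicate testing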
NRP1-CendR mod: alters CendR peptide binding to human NRP-1. FAM-RPARPAR peptide binding to NRP-1, fluorescence polarization. inhibition, % at 25 µM. actives 0.85% (n = 360,000);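 active = inhibition or corrected inhibition above about 18%, plus a signal ratio from 0.5 to 1.5, limit read from the data, passing the limit was not always enough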
Tn6 DDE FP: inhibitors of Tn6 peptide binding to human fibrin DD(E) | inhibition, % at 8.3 µM | P02675 | Fibrin DD(E) TRITC-Tn6 fluorescence polarization displacement | AID 720509 | actives 0.21% (n = 370,000);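 active = inhibition above a per-campaign cutoff: mean of compounds within control limits plus 3 SD, cut at about 15% in these data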
Numbers stand for hits; - = inactive; . = not tested or not shown.

SMILES | PLCg1 inh | KLK7 zymogen act | PLCb3 inh | Tn7 DDE FP | NRP1-CendR mod | Tn6 DDE FP
COc1cc(C=c2c3ccccc3n3c2cc(-c2ccccc2)[n+]3C)cc(OC)c1OC | - | - | - | - | - | 17
CC(CN1CCOCC1)OC(=O)c1ccc2c(c1)OCCO2 (stereo unspecified) | - | - | - | - | 27 | -
COc1ccc(COc2cc(-c3cccc(OC)c3)nc3ccc(NC(=O)c4ccc(N(C)C)cc4)cc23)cc1 | . | . | . | . | 28.2 | .
Cc1nc2ccc(S(=O)(=O)N(C)CC(=O)NCc3ccc4c(c3)OCO4)cc2s1 | - | - | - | - | - | -
COc1ccc(OC)c(/C=C/C(=O)OCC(=O)N2CCCC2)c1 | - | - | - | - | - | -
CCOC(=O)[C@]12CCCCC/C=C\1N(CCc1ccc(Cl)cc1)C(=O)[C@H]2CC(=O)N1CCCC1 | - | - | - | - | . | -
CCN1Cc2nnn(Cc3ccc(C)cc3)c2-c2ccccc2S1(=O)=O | - | - | - | - | . | -
Cc1ccc(CNC(=O)[C@@H](Cc2ccccc2)NC(=O)[C@H]2O[C@@H](n3ccc(N)nc3=O)[C@H](O)[C@@H]2O)o1 | - | - | - | - | . | -
CCOC(=O)c1nn(-c2ccc(C)cc2)cc1O | - | - | - | - | - | -
CCNC(=O)C1(C)CCCN(C(=O)c2nc(C)oc2C)C1 (stereo unspecified) | - | - | - | - | 24 | -
CCN(CC)S(=O)(=O)c1cccc(NC(=O)COC(=O)c2cc(C)oc2C)c1 | - | - | - | - | - | -
Oc1ccc(C[C@H]2CNC(=S)N2CC2CCCN2C[C@H](Cc2ccc(O)cc2)N2C[C@H](Cc3ccc(O)cc3)N(CC3CCCCC3)C2=S)cc1 (stereo partly specified) | - | - | - | - | - | 26
COc1ccc(NC(=S)N(CCN2CCOCC2)Cc2ccccc2F)cc1 | - | - | - | - | 24 | -
O=C(CCc1ccccc1)N[C@H]1[C@@H](OC(=O)c2cccnc2)CCC[C@]12C(=O)N(Cc1ccccc1)c1ccccc12 | - | - | - | - | . | -
Oc1ccccc1C1OCC2(CO1)COC(c1ccccc1O)OC2 (stereo unspecified) | - | - | - | - | - | -
C=CCc1c(OC(C)=O)c2ccccc2n(C)c1=O | - | - | - | - | 25 | -
O=C(Cn1nc(C(=O)O)c2ccccc2c1=O)Nc1cc(Cl)ccc1-n1cncn1 | - | - | - | - | - | -
Cc1c(C(=O)N2CCOCC2)c(S(=O)(=O)Nc2cccc(F)c2)c(C)n1C | - | - | - | - | - | -
CC1=Nc2ccccc2N=C(NC(=O)CSC(=S)N2CCCCC2)C1c1ccccc1 (stereo unspecified) | - | - | - | - | 37 | -
Cc1cccnc1NC(=O)CN1C(=O)NC(C)(c2ccc3ccccc3c2)C1=O (stereo unspecified) | - | - | - | - | 28 | -
C=CCN1C(=O)[C@@H](CC(=O)N2CCCCC2)[C@]2(C(=O)OCC)CCCCC/C=C/12 | - | - | - | - | . | -
Cn1cc(S(=O)(=O)N2CCOCC2)cc1C(=O)O | - | - | - | - | 31 | -
O=C(COC(=O)c1cccnc1Cl)NC1CCCCC1 | - | - | - | - | - | -
CCCCCc1ccc(CC(=O)O)cc1 | - | - | - | - | 38.4 | -
CN(C)C(=O)c1cccc(-c2cnc3c(NC=O)cc(-c4ccccc4Cl)cn23)c1 | - | - | - | - | - | -
SMILES | PLCg1 inh | KLK7 zymogen act | PLCb3 inh | Tn7 DDE FP | NRP1-CendR mod | Tn6 DDE FP
C=C(C)Cn1c(SCC(=O)O)nnc1-c1ccccc1 | - | - | - | - | 28 | -
Cn1c(=NC(=O)COc2ccccc2)sc2ccccc21 | - | - | - | - | 25.5 | -
COC(=O)[C@H](CC(C)C)NS(=O)(=O)N[C@@H](CC(C)C)C(=O)OC | - | - | - | - | - | -
CCOc1ccc(N2C(=O)CC(N3CCN(c4ccc(Cl)cc4)CC3)C2=O)cc1 (stereo unspecified) | - | - | - | - | 22 | -
CCn1c(=O)c(C(=O)NCCNCCO)c(O)c2ccccc21 | - | - | - | - | 37 | -
CCN1C[C@@H]2[C@@H]3C(=O)N(C)C(=O)[C@@H]3[C@](Cc3ccccc3)(C1=O)N2C(=O)c1ccc(C)cc1 | - | - | - | - | - | -
CN1C/C(=C/c2ccccc2)N2C(=O)C[C@@H](c3ccccc3)N=C12 | - | - | - | - | . | -
CCOC(=O)c1c(C)oc2cc(Br)c(OC(=O)N3CCOCC3)cc12 | - | - | - | - | 26.0 | -
